Data as given in ChEMBL document CHEMBL1926565, “Synthesis, antiproliferative activities and telomerase inhibition evaluation of novel asymmetrical 1,2-disubstituted amidoanthraquinone derivatives” (Eur J Med Chem, 2012).
Calls of active or inactive are those of the source. The rule behind the calls is not given here.

Assays:
OVCAR-5 = test: Cytotoxicity against human OVCAR5 cells assessed as cellular growth at 10 uM; assay type: functional
Outline: (§1)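 Single-dose screen run by the NCI across its 60-human-tumour-cell-line panel; growth recorded for each cell line.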

PC-3 = test: Cytotoxicity against human PC3 cells assessed as cellular growth at 10 uM; assay type: functional; outline: as §1
SK-MEL-28 = test: Cytotoxicity against human SK-MEL-28 cells assessed as cellular growth at 10 uM; assay type: functional; outline: as §1
SNB-75 = test: Cytotoxicity against human SNB75 cells assessed as cellular growth at 10 uM; assay type: functional
HL-60(TB) = test: Cytotoxicity against human HL-60(TB) cells assessed as cellular growth at 10 uM; assay type: functional; outline: as §1
SR = test: Cytotoxicity against human SR cells assessed as cellular growth at 10 uM; assay type: functional
SK-MEL-2 = test: Cytotoxicity against human SK-MEL-2 cells assessed as cellular growth at 10 uM; assay type: functional; outline: as §1
OVCAR-3 = test: Cytotoxicity against human OVCAR3 cells assessed as cellular growth at 10 uM; assay type: functional; outline: as §1
COLO 205 = test: Cytotoxicity against human COLO205 cells assessed as cellular growth at 10 uM; assay type: functional; outline: as §1
NCI-H226 = test: Cytotoxicity against human NCI-H226 cells assessed as cellular growth at 10 uM; assay type: functional; outline: as §1
SW-620 = test: Cytotoxicity against human SW620 cells assessed as cellular growth at 10 uM; assay type: functional
A498 = test: Cytotoxicity against human A498 cells assessed as cellular growth at 10 uM; assay type: functional; outline: as §1
MOLT-4 = test: Cytotoxicity against human MOLT4 cells assessed as cellular growth at 10 uM; assay type: functional; outline: as §1
MDA-MB-231 = test: Cytotoxicity against human MDA-MB-231 cells assessed as cellular growth at 10 uM; assay type: functional; outline: as §1
[1] = molecular target: Telomerase reverse transcriptase (Homo sapiens) (UniProt O14746); test: Residual activity of human TERT in H1299 cells at 1 uM after 24 hrs by SEAP reporter gene assay
A549 = test: Cytotoxicity against human A549 cells assessed as cellular growth at 10 uM; assay type: functional; outline: as §1
HOP-62 = test: Cytotoxicity against human HOP62 cells assessed as cellular growth at 10 uM; assay type: functional; outline: as §1
SK-OV-3 = test: Cytotoxicity against human SKOV3 cells assessed as cellular growth at 10 uM; assay type: functional
ACHN = test: Cytotoxicity against human ACHN cells assessed as cellular growth at 10 uM; assay type: functional; outline: as §1
IGROV-1 = test: Cytotoxicity against human IGROV1 cells assessed as cellular growth at 10 uM; assay type: functional; outline: as §1
UACC-62 = test: Cytotoxicity against human UACC62 cells assessed as cellular growth at 10 uM; assay type: functional
TK-10 = test: Cytotoxicity against human TK10 cells assessed as cellular growth at 10 uM; assay type: functional
NCI-H322M = test: Cytotoxicity against human NCI-H322M cells assessed as cellular growth at 10 uM; assay type: functional; outline: as §1
EKVX = test: Cytotoxicity against human EKVX cells assessed as cellular growth at 10 uM; assay type: functional; outline: as §1
MCF7 = test: Cytotoxicity against human MCF7 cells assessed as cellular growth at 10 uM; assay type: functional; outline: as §1
SNB-19 = test: Cytotoxicity against human SNB19 cells assessed as cellular growth at 10 uM; assay type: functional
NCI-H522 = test: Cytotoxicity against human NCI-H522 cells assessed as cellular growth at 10 uM; assay type: functional; outline: as §1
[2] = molecular target: Telomerase reverse transcriptase (Homo sapiens) (UniProt O14746); test: Inhibition of telomerase activity in human H1299 cell free extract at 10 uM by modified TRAP assay
Outline: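 TRAP assay using total cell lysate from H1299 lung cancer cells as the telomerase source, with protein measured against BSA standards. Compounds tested at 10 µM. Controls were lysate without inhibitor (positive) and RNase A-treated extract without inhibitor (negative).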

LOX IMVI = test: Cytotoxicity against human LOXIMVI cells assessed as cellular growth at 10 uM; assay type: functional; outline: as §1
KM12 = test: Cytotoxicity against human KM12 cells assessed as cellular growth at 10 uM; assay type: functional; outline: as §1
M14 = test: Cytotoxicity against human M14 cells assessed as cellular growth at 10 uM; assay type: functional; outline: as §1
OVCAR-4 = test: Cytotoxicity against human OVCAR4 cells assessed as cellular growth at 10 uM; assay type: functional; outline: as §1
SF-295 = test: Cytotoxicity against human SF295 cells assessed as cellular growth at 10 uM; assay type: functional; outline: as §1
MDA-MB-468 = test: Cytotoxicity against human MDA-MB-468 cells assessed as cellular growth at 10 uM; assay type: functional; outline: as §1
NCI/ADR-RES = test: Cytotoxicity against human NCI/ADR-RES cells assessed as cellular growth at 10 uM; assay type: functional; outline: as §1
SK-MEL-5 = test: Cytotoxicity against human SK-MEL-5 cells assessed as cellular growth at 10 uM; assay type: functional
[3] = molecular target: Telomerase reverse transcriptase (Homo sapiens) (UniProt O14746); test: Residual activity of human TERT in H1299 cells at 100 uM after 24 hrs by SEAP reporter gene assay
[4] = Growth of human H1299 cells at 1 uM after 48 hrs by MTT assay; details: NCI-H1299, 48 h
BT-549 = test: Cytotoxicity against human BT549 cells assessed as cellular growth at 10 uM; assay type: functional; outline: as §1
NCI-H23 = test: Cytotoxicity against human NCI-H23 cells assessed as cellular growth at 10 uM; assay type: functional; outline: as §1
HOP-92 = test: Cytotoxicity against human HOP92 cells assessed as cellular growth at 10 uM; assay type: functional; outline: as §1
SF-539 = test: Cytotoxicity against human SF539 cells assessed as cellular growth at 10 uM; assay type: functional; outline: as §1
[5] = Growth of human H1299 cells at 10 uM after 48 hrs by MTT assay; details: NCI-H1299, 48 h
[6] = molecular target: Telomerase reverse transcriptase (Homo sapiens) (UniProt O14746); test: Residual activity of human TERT in H1299 cells at 10 uM after 24 hrs by SEAP reporter gene assay
786-0 = test: Cytotoxicity against human 786-0 cells assessed as cellular growth at 10 uM; assay type: functional; outline: as §1

Telomerase reverse transcriptase (Homo sapiens), sequence (O14746 whole entry): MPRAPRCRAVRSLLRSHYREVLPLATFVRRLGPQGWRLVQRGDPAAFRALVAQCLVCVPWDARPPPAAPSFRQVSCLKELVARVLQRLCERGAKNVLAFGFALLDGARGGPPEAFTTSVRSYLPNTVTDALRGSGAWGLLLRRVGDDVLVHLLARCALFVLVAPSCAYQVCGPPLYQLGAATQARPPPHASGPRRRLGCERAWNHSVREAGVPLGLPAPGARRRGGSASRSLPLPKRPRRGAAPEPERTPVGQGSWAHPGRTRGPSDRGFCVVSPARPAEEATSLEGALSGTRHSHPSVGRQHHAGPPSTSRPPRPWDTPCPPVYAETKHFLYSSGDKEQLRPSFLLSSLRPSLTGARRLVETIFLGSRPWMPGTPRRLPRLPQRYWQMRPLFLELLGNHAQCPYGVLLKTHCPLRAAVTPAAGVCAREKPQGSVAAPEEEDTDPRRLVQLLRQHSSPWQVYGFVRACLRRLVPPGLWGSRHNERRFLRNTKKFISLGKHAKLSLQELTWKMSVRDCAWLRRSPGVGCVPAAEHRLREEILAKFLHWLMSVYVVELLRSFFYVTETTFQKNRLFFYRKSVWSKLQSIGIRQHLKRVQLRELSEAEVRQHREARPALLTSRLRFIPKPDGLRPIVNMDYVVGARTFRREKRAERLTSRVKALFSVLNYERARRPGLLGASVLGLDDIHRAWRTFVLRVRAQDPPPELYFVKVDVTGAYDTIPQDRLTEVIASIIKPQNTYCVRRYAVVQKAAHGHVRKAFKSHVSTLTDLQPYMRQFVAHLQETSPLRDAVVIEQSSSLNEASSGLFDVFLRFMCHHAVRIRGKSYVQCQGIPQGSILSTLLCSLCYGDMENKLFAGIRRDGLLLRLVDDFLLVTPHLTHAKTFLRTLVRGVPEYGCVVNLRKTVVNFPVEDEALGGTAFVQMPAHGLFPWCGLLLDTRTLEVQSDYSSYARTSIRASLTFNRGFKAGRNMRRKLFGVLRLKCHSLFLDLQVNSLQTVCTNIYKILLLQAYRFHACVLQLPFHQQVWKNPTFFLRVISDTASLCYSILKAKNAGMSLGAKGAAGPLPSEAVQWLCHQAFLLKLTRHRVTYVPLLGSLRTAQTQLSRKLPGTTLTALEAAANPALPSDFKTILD

## Cc1ccc(C(=O)Nc2c(NC(=O)CCl)ccc3c2C(=O)c2ccccc2C3=O)cc1
OVCAR-5
  Activity: 109.55%
PC-3
  Activity: 6.81%
SK-MEL-28
  Activity: -31.94%
SNB-75
  Activity: 6.31%
HL-60(TB)
  Activity: -46.88%
SR
  Activity: -19.84%
SK-MEL-2
  Activity: 52%
OVCAR-3
  Activity: -92.86%
COLO 205
  Activity: -53.43%
NCI-H226
  Activity: -25.3%
SW-620
  Activity: -43.27%
A498
  Activity: 123.78%
MOLT-4
  Activity: -23.17%
MDA-MB-231
  Activity: 24.67%
[1]
  residual activity: 109%
A549
  Activity: -81.71%
HOP-62
  Activity: -28.62%
SK-OV-3
  Activity: 106.24%
ACHN
  Activity: 21.92%
IGROV-1
  Activity: 51.41%
UACC-62
  Activity: -67.8%
TK-10
  Activity: 130.52%
NCI-H322M
  Activity: 95.05%
EKVX
  Activity: 88.22%
MCF7
  Activity: -79.28%
SNB-19
  Activity: 88.4%
NCI-H522
  Activity: 57.88%
[2]
  inhibition: inactive
LOX IMVI
  Activity: -57.05%
KM12
  Activity: -19.53%
M14
  Activity: -22.68%
OVCAR-4
  Activity: 34.52%
SF-295
  Activity: 79.7%
MDA-MB-468
  Activity: -83.42%
NCI/ADR-RES
  Activity: 72.17%
SK-MEL-5
  Activity: -98.72%
[3]
  residual activity: 0%
[4]
  growth, % of control at 1 µM: 103%
BT-549
  Activity: 28.19%
NCI-H23
  Activity: -85.89%
HOP-92
  Activity: -68.77%
SF-539
  Activity: -31.42%
[5]
  growth, % of control at 10 µM: 2%
[6]
  residual activity: 0%
786-0
  Activity: 11.3%
